Experimental data reported in ChEMBL document CHEMBL3352314, “Synthesis and antiproliferative activity of 8-hydroxyquinoline derivatives containing a 1,2,3-triazole moiety” (Eur J Med Chem, 2014).
In brackets after ≈: the same amount, converted by molar mass.

What was measured:
NCI/ADR-RES = assay: Antiproliferative activity against human NCI/ADR-RES cells assessed as growth inhibition after 48 hrs by sulforhodamine B assay; type: functional
Summary of the method: (§1)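 Cells in RPMI with penicillin:streptomycin added, exposed 48 h at 37 °C, 5% CO2 to 0.25, 2.5, 25 and 250 µg/mL compound in DMSO/RPMI (0.1% v/v). Doxorubicin (0.025–25 µg/mL) served as positive control. Cells were then fixed with 50% TCA and stained with sulforhodamine B, with protein read at 540 nm. Growth = 100×(T−T0)/(C−T0), using T0 and 48 h readings. GI50 was obtained by non-linear regression. Done in triplicate.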

HaCaT [1] = assay: Selectivity index, ratio of GI50 for human HaCaT cells to GI50 for human PC3 cells; type: functional
786-0 = assay: Antiproliferative activity against human 786-0 cells assessed as growth inhibition after 48 hrs by sulforhodamine B assay; type: functional; settings: 786-0, 48 h; summary of the method: as §1
[2] = Antiproliferative activity against human HaCaT cells assessed as growth inhibition after 48 hrs by sulforhodamine B assay; type: cell-based; summary of the method: as §1
[3] = Antiproliferative activity against human OVCAR3 cells assessed as growth inhibition after 48 hrs by sulforhodamine B assay; type: functional; settings: OVCAR-3, 48 h; summary of the method: as §1
HaCaT [4] = assay: Selectivity index, ratio of GI50 for human HaCaT cells to GI50 for human 786-0 cells; type: functional
NCI-H460 [5] = assay: Selectivity index, ratio of GI50 for human HaCaT cells to GI50 for human NCI-H460 cells; type: functional
NCI-H460 [6] = assay: Antiproliferative activity against human NCI-H460 cells assessed as growth inhibition after 48 hrs by sulforhodamine B assay; type: functional; settings: NCI-H460, 48 h; summary of the method: as §1
[7] = Antiproliferative activity against human PC3 cells assessed as growth inhibition after 48 hrs by sulforhodamine B assay; type: functional; settings: PC-3, 48 h; summary of the method: as §1
U-251 = assay: Antiproliferative activity against human U251 cells assessed as growth inhibition after 48 hrs by sulforhodamine B assay; type: functional; settings: U-251, 48 h; summary of the method: as §1
MCF7 = assay: Antiproliferative activity against human MCF7 cells assessed as growth inhibition after 48 hrs by sulforhodamine B assay; type: functional; settings: MCF7, 48 h; summary of the method: as §1
HaCaT [8] = assay: Selectivity index, ratio of GI50 for human HaCaT cells to GI50 for human OVCAR3 cells; type: functional
HaCaT [9] = assay: Selectivity index, ratio of GI50 for human HaCaT cells to GI50 for human MCF7 cells; type: functional
HaCaT [10] = assay: Selectivity index, ratio of GI50 for human HaCaT cells to GI50 for human NCI/ADR-RES cells; type: functional
HaCaT [11] = assay: Selectivity index, ratio of GI50 for human HaCaT cells to GI50 for human U251 cells; type: functional

SMILES | GI50 (NCI/ADR-RES) [µg/mL] | RatioGI50 (HaCaT [1]) | GI50 (786-0) [µg/mL] | GI50 at 48 h [2] [µg/mL] | GI50 [3] [µg/mL] | RatioGI50 (HaCaT [4]) | RatioGI50 (NCI-H460 [5]) | GI50 (NCI-H460 [6]) [µg/mL] | GI50 [7] [µg/mL] | GI50 (U-251) [µg/mL] | GI50 (MCF7) [µg/mL] | RatioGI50 (HaCaT [8]) | RatioGI50 (HaCaT [9]) | RatioGI50 (HaCaT [10]) | RatioGI50 (HaCaT [11])
Ic1ccc(Cn2cc(CCCOc3cccc4cccnc34)nn2)cc1 | > 250 | >10.1 | 22.6 (≈ 48.1 µM) | > 250 | 24.7 (≈ 52.5 µM) | >11.1 | >10.2 | 24.6 (≈ 52.3 µM) | 24.7 (≈ 52.5 µM) | > 250 | 25 (≈ 53.2 µM) | >10.1 | >10 | – | –
Fc1ccc(Cn2cc(CCCOc3cccc4cccnc34)nn2)cc1 | 49.4 (≈ 136 µM) | 5.7 | 195 (≈ 538 µM) | 115 (≈ 318 µM) | 23.1 (≈ 63.7 µM) | 0.6 | 3.3 | 34.4 (≈ 94.9 µM) | 20.1 (≈ 55.5 µM) | 20.7 (≈ 57.1 µM) | 11.7 (≈ 32.3 µM) | 5 | 9.8 | 2.3 | 5.6
Clc1ccc(Cn2cc(CCCOc3cccc4cccnc34)nn2)cc1 | 11.6 (≈ 30.6 µM) | 1.2 | 2.8 (≈ 7.39 µM) | 4.2 (≈ 11.1 µM) | 8.1 (≈ 21.4 µM) | 1.5 | 0.4 | 11.2 (≈ 29.6 µM) | 3.6 (≈ 9.5 µM) | 3.4 (≈ 8.97 µM) | 6.2 (≈ 16.4 µM) | 0.5 | 0.7 | 0.4 | 1.2
Brc1ccc(Cn2cc(CCCOc3cccc4cccnc34)nn2)cc1 | 25.8 (≈ 60.9 µM) | 3.5 | 25.9 (≈ 61.2 µM) | 29.2 (≈ 69 µM) | 27.2 (≈ 64.3 µM) | 1.1 | 2.5 | 11.7 (≈ 27.6 µM) | 8.4 (≈ 19.8 µM) | 8.4 (≈ 19.8 µM) | 28 (≈ 66.1 µM) | 1.1 | 1 | 1.1 | 3.5
FC(F)(F)Oc1ccc(Cn2cc(CCCOc3cccc4cccnc34)nn2)cc1 | 5.5 (≈ 12.8 µM) | 0.8 | 7.9 (≈ 18.4 µM) | 4 (≈ 9.34 µM) | 24.5 (≈ 57.2 µM) | 0.5 | 0.4 | 10.4 (≈ 24.3 µM) | 5 (≈ 11.7 µM) | 9.8 (≈ 22.9 µM) | 3.1 (≈ 7.24 µM) | 0.2 | 1.3 | 0.7 | 0.4
Fc1ccc(Cn2cc(CCCOc3cccc4cccnc34)nn2)cc1F | 42.1 (≈ 111 µM) | 6.3 | 8.5 (≈ 22.3 µM) | 41.7 (≈ 110 µM) | 63.5 (≈ 167 µM) | 4.9 | 1.8 | 23.7 (≈ 62.3 µM) | 6.6 (≈ 17.4 µM) | 18.2 (≈ 47.8 µM) | 21.3 (≈ 56 µM) | 0.7 | 1.9 | 1 | 2.3
Clc1cc(Cl)c(Cn2cc(CCCOc3cccc4cccnc34)nn2)c(Cl)c1 | 2.8 (≈ 6.25 µM) | 1.9 | 5.6 (≈ 12.5 µM) | 5.3 (≈ 11.8 µM) | 11.4 (≈ 25.5 µM) | 0.9 | 0.7 | 7.4 (≈ 16.5 µM) | 2.8 (≈ 6.25 µM) | 3.1 (≈ 6.92 µM) | 2.9 (≈ 6.48 µM) | 0.5 | 1.8 | 1.9 | 1.7
Clc1ccc(Br)cc1Cn1cc(CCCOc2cccc3cccnc23)nn1 | 2.5 (≈ 5.46 µM) | 0.6 | > 250 | 4.9 (≈ 10.7 µM) | 8 (≈ 17.5 µM) | – | 0.6 | 7.9 (≈ 17.3 µM) | 8.2 (≈ 17.9 µM) | 8.7 (≈ 19 µM) | 9.6 (≈ 21 µM) | 0.6 | 0.5 | 2 | 0.6
c1ccc(Cn2cc(CCCOc3cccc4cccnc34)nn2)cc1 | 10.4 (≈ 30.2 µM) | 0.8 | 25 (≈ 72.6 µM) | 12.7 (≈ 36.9 µM) | 24.3 (≈ 70.6 µM) | 0.5 | 0.4 | 28.6 (≈ 83 µM) | 16.8 (≈ 48.8 µM) | 25.2 (≈ 73.2 µM) | 12.7 (≈ 36.9 µM) | 0.5 | 1 | 1.2 | 0.5
c1cncc(CCCn2cc(CCCOc3cccc4cccnc34)nn2)c1 | 12.5 (≈ 33.5 µM) | 0.9 | 69.4 (≈ 186 µM) | 25 (≈ 66.9 µM) | 39.1 (≈ 105 µM) | 0.4 | 0.6 | 44.3 (≈ 119 µM) | 26.7 (≈ 71.5 µM) | 25.1 (≈ 67.2 µM) | 27.8 (≈ 74.4 µM) | 0.6 | 0.9 | 2 | 1
CC1(C)O[C@H]2[C@@H](O1)[C@@H](Cn1cc(CCCOc3cccc4cccnc34)nn1)O[C@@H]1OC(C)(C)O[C@@H]12 | 28.6 (≈ 57.6 µM) | 1.8 | 30.8 (≈ 62 µM) | 29.4 (≈ 59.2 µM) | < 0.25 | 0.9 | 1 | 30.1 (≈ 60.6 µM) | 16.2 (≈ 32.6 µM) | 24.3 (≈ 48.9 µM) | 2.6 (≈ 5.24 µM) | >117.6 | 11.3 | 1 | 1.2
O=C(Cn1cc(CCCOc2cccc3cccnc23)nn1)OCc1ccc(F)c(F)c1 | 4.9 (≈ 11.2 µM) | 7.4 | 26.1 (≈ 59.5 µM) | 21.4 (≈ 48.8 µM) | 15.1 (≈ 34.4 µM) | 0.8 | 0.7 | 29.2 (≈ 66.6 µM) | 2.9 (≈ 6.61 µM) | 26.5 (≈ 60.4 µM) | 27.2 (≈ 62 µM) | 1.4 | 0.8 | 4.4 | 0.8
COc1cccc2c1C(=O)c1c(O)c3c(c(O)c1C2=O)C[C@@](O)(C(=O)CO)C[C@@H]3O[C@H]1C[C@H](N)[C@H](O)[C@H](C)O1 [DOXORUBICIN] | 0.54 (≈ 0.994 µM) | – | 0.15 (≈ 0.276 µM) | 0.11 (≈ 0.202 µM) | 0.43 (≈ 0.791 µM) | – | – | < 0.025 | 3.8 (≈ 6.99 µM) | 0.039 (≈ 0.0718 µM) | 0.038 (≈ 0.0699 µM) | – | – | – | –
